Test results from ChEMBL document CHEMBL1152271, “Interrogating the bioactive pharmacophore of the latrunculin chemotype by investigating the metabolites of two taxonomically unrelated sponges” (J Med Chem, 2008).
Calls of active or inactive are those of the source. The calls are words filed in the database; no cut-off is given here.

Columns and labels:
MDA-MB-435 [1] = experiment: Ratio of IC50 for human MDA-MB-435 cells to IC50 for human HCT116 cells; type: functional
A10 [2] = experiment: Disruption of microfilament in rat A10 cells at 9 uM after 18 hrs using DAPI staining by fluorescence microscopy; type: functional, cell-based
MDA-MB-435 [3] = experiment: Cytotoxicity against human MDA-MB-435 cells 48 hrs by SRB assay; type: functional, cell-based; conditions: MDA-MB-435, 48 h
HCT-116 = experiment: Cytotoxicity against human HCT116 cells after 3 days by trypan blue assay; type: functional, cell-based; conditions: HCT-116, 72 h
MC-38 [4] = experiment: Cytotoxicity against mouse Colon 38 cells at 4.0 uM by disk diffusion soft agar colony formation assay; type: functional; conditions: read-out: IZ
Procedure, shortened: (§1)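 Disk diffusion soft-agar colony formation assay with murine colon 38 cells. The compound is adsorbed onto a disk at a concentration similar to the other compounds tested. The read-out is the zone of inhibition (Z), recorded in mm.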

A10 [5] = experiment: Disruption of microfilament in rat A10 cells at 5 uM after 18 hrs using DAPI staining by fluorescence microscopy
MC-38 [6] = experiment: Cytotoxicity against mouse Colon 38 cells at 3.5 uM by disk diffusion soft agar colony formation assay; type: functional; conditions: read-out: IZ; procedure, shortened: as §1
MC-38 [7] = experiment: Cytotoxicity against mouse Colon 38 cells at 1.9 uM by disk diffusion soft agar colony formation assay; type: functional; conditions: read-out: IZ
Procedure, shortened: (§2)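 Soft agar disk diffusion colony formation assay with murine colon 38 cells, run alongside murine L1210 and CFU-GM. Compound adsorbed onto a disk at similar loadings across compounds. Read-out is the zone of inhibition (Z) in mm. Full method described previously.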

MC-38 [8] = experiment: Cytotoxicity against mouse Colon 38 cells at 5.1 uM by disk diffusion soft agar colony formation assay; type: functional; conditions: read-out: IZ; procedure, shortened: as §2
MC-38 [9] = experiment: Cytotoxicity against mouse Colon 38 cells at 1.1 uM by disk diffusion soft agar colony formation assay; type: functional; conditions: read-out: IZ; procedure, shortened: as §1

Compound | Ratio IC50 (MDA-MB-435 [1]) | Activity (A10 [2]) | IC50 (MDA-MB-435 [3]) | IC50 (HCT-116) | zone of inhibition at 4 µM (MC-38 [4]) | Activity (A10 [5]) | zone of inhibition at 3.5 µM (MC-38 [6]) | zone of inhibition at 1.9 µM (MC-38 [7]) | zone of inhibition at 5.1 µM (MC-38 [8]) | zone of inhibition at 1.1 µM (MC-38 [9])
C/C1=C/C(=O)O[C@@H]2C[C@@H](CC[C@H](C)C(=O)/C=C/C(O)CC1)O[C@@](O)([C@@H]1CSC(=O)N1)C2 (some centres undefined) | <0.6 | inactive | 30.5 µM | > 53 µM | – | – | – | – | – | –
C/C1=C/C(=O)O[C@@H]2C[C@@H](CC[C@H](C)/C=C\[C@@H]3OC(C)(C)O[C@H]3CC1)O[C@@](O)([C@@H]1CSC(=O)N1)C2 | 1.5 | – | 7.9 µM | 5.1 µM | 21 mm | Active | – | – | – | –
CO[C@]1([C@@H]2CSC(=O)N2)C[C@H]2C[C@@H](CC[C@H](C)/C=C\CC/C(C)=C\C(=O)O2)O1 [15-METHOXYLATRUNCULIN B] | 0.6 | – | 29.7 µM | 49 µM | – | inactive | – | – | – | –
C/C1=C/C(=O)O[C@@H]2C[C@@H](CC[C@H](C)/C=C\CC1)O[C@@](O)([C@H]1CSC(=O)N1)C2 [16-EPI-LATRUNCULIN B] | 0.5 | – | 17 µM | 38 µM | – | Active | – | – | – | –
C/C1=C/C(=O)O[C@@H]2C[C@@H](CC[C@H](C)/C=C\[C@H](O)[C@@H](O)CC1)O[C@@](O)([C@H]1CSC(=O)N1)C2 [18-EPI-LATRUNCULOL A] | >9.1 | – | > 50 µM | 5.5 µM | – | inactive | 17 mm | – | – | –
C/C(=C/C(=O)O)CC/C=C\[C@@H](C)CC[C@@H]1CC=CC(=O)O1 [LATRUNCULEIC ACID] | 0.5 | – | 26.1 µM | 48 µM | – | inactive | – | – | – | –
C/C1=C/C(=O)O[C@@H]2C[C@@H](CC[C@H](C)/C=C\C=C\CC1)O[C@@](O)([C@@H]1CSC(=O)N1)C2 [LATRUNCULIN A] | 2.5 | – | 2.8 µM | 1.1 µM | – | Active | – | 9 mm | – | –
C/C1=C/C(=O)O[C@@H]2C[C@@H](CC[C@H](C)/C=C\CC1)O[C@@](O)([C@@H]1CSC(=O)N1)C2 [LATRUNCULIN B] | 0.7 | – | 4.8 µM | 7.1 µM | – | Active | – | – | 13 mm | –
C/C1=C/C(=O)O[C@@H](CC(O)[C@@H]2CSC(=O)N2)C[C@H](O)CC[C@H](C)/C=C\CC1 (some centres undefined) [LATRUNCULIN C] | <0.3 | – | 34.3 µM | > 100 µM | – | inactive | – | – | – | –
C/C1=C/C(=O)O[C@@H]2C[C@@H](CC[C@H](C)/C=C\[C@H](O)[C@@H](O)CC1)O[C@@](O)([C@@H]1CSC(=O)N1)C2 [LATRUNCULOL A] | 4.4 | – | 2.1 µM | 0.48 µM | – | Active | – | – | – | 23.5 mm
CO[C@H]1/C=C\[C@@H](C)CC[C@@H]2C[C@H](C[C@](O)([C@@H]3CSC(=O)N3)O2)OC(=O)/C=C(/C)CC[C@@H]1O [LATRUNCULOL B] | 1.9 | – | 4 µM | 2.1 µM | – | Active | – | – | – | 19.5 mm
C/C1=C/C(=O)O[C@@H]2C[C@@H](CC[C@H](C)/C=C\[C@H](O)[C@H](O)CC1)O[C@@](O)([C@@H]1CSC(=O)N1)C2 [LATRUNCULOL C] | <0.2 | – | 11.9 µM | > 53 µM | – | Active | – | – | – | –
C/C1=C/C(=O)O[C@@H]2C[C@@H](CC[C@H](C)/C=C\CC(=O)CC1)O[C@@](O)([C@@H]1CSC(=O)N1)C2 [LATRUNCULONE B] | 1.1 | – | 1 µM | 0.92 µM | – | Active | – | – | – | 19.5 mm
